Data reported in publication PMC7993274 (Clinical and Translational Science, 2020).

Key:
[1] = test system: MRP2; details: cited from earlier work
[2] = test system: CYP3A4; test: 6‐beta‐hydroxycortisol/cortisol ratio; type: in vivo, human; details: participants receiving PF‐06826647
[3] = Plasma PK, multiple ascending dose; type: in vivo, human; details: for AUCτ (dn) / Cmax (dn): dose normalized; for AUCτ (dn) / Cmax (dn) / AUCτ / Cmax: geometric mean (CV %); for Tmax: median (range); for t1/2: arithmetic mean (SD)
[4] = Plasma PK, single ascending dose; type: in vivo, human; details: for t1/2: arithmetic mean (SD); for AUCinf (dn) / Cmax (dn): dose normalized; for AUCinf (dn) / Cmax (dn) / AUCinf / Cmax: geometric mean (CV %); for Tmax: median (range)
Method in brief: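 Healthy volunteers were randomized 3:1 to test compound or placebo, given as a single oral dose of 3–1,600 mg (tablets; suspension for 3 mg) after an overnight fast of ≥8 h. Plasma was sampled predose and at 0.5–72 h. Assay LLOQ was 1 ng/mL. Parameters came from noncompartmental analysis, were dose-normalized to 1 mg, and were reported as geometric mean (CV), with Tmax excepted.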

[5] = test system: sodium/Na+ taurocholate co‐transporting polypeptide; details: cited from earlier work
[6] = Urinary PK, MAD period day 10; type: in vivo, human; details: day 10, across all doses
Method in brief: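 During the MAD period, urine was collected on day −1 (0–24 h) and day 10 (0–12 h and 12–24 h), with LLOQ 1 ng/mL. Renal clearance and unchanged drug recovered in urine were summarized descriptively as geometric mean (CV), by dose group and for the Japanese 400 mg q.d. cohort.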

[7] = background statement, no reference given; cited from earlier work
[8] = test system: OATP1B3; details: cited from earlier work
[9] = Clinical laboratory parameters, vital signs, ECG and overall safety; type: in vivo, human
Method in brief: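 Double-blind, placebo-controlled study in healthy men and nonchildbearing women aged 18–55 y. The SAD period gave one fasted oral dose; the MAD period gave fed dosing q.d. for 10 days, plus a separate b.i.d. cohort. TEAEs, serious AEs and discontinuation AEs were monitored ≥28 days after the last dose. Vital signs, physical exam, 12-lead ECG, hematology, clinical chemistry and urinalysis were also recorded. Data summarized descriptively.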

[10] = test system: OATP1B1; details: cited from earlier work
[11] = test system: OCT2; details: cited from earlier work
[12] = MAD day 1 fed Japanese cohort 400 mg q.d.
[13] = MAD day 10 fed Japanese cohort 400 mg q.d.
[14] = SAD 1,600 mg single dose fasted

- 6‐beta‐hydroxycortisol/cortisol ratio [2]: no clinically meaningful alteration
- dose proportionality of AUCτ and Cmax ([3]; MAD 30–400 mg q.d.): less‐than‐dose‐proportional
- dose proportionality of AUCτ and Cmax ([3]; MAD 400–1,200 mg q.d.): dose‐proportional
- AUCτ (dn) ([3]; MAD day 1 fed 30 mg q.d.): 22.1 (25) ng.hour/mL/mg
- Cmax (dn) ([3]; MAD day 1 fed 30 mg q.d.): 2.8 (24) ng/mL/mg
- AUCτ ([3]; MAD day 1 fed 30 mg q.d.): 662.8 (25) ng.hour/mL
- Cmax ([3]; MAD day 1 fed 30 mg q.d.): 83.5 (24) ng/mL
- Tmax ([3]; MAD day 1 fed 30 mg q.d.): 3.0 (2.0–6.0) hour
- AUCτ (dn) ([3]; MAD day 1 fed 100 mg q.d.): 18.0 (23) ng.hour/mL/mg
- Cmax (dn) ([3]; MAD day 1 fed 100 mg q.d.): 2.7 (20) ng/mL/mg
- AUCτ ([3]; MAD day 1 fed 100 mg q.d.): 1,803.0 (23) ng.hour/mL
- Cmax ([3]; MAD day 1 fed 100 mg q.d.): 267.2 (20) ng/mL
- Tmax ([3]; MAD day 1 fed 100 mg q.d.): 4.0 (1.0–4.0) hour
- AUCτ ([3]; MAD day 1 fed 200 mg b.i.d., tau = 12 hours): 1,646.0 (70) ng.hour/mL
- Cmax (dn) ([3]; MAD day 1 fed 200 mg b.i.d.): 1.5 (67) ng/mL/mg
- Cmax ([3]; MAD day 1 fed 200 mg b.i.d.): 289.8 (67) ng/mL
- Tmax ([3]; MAD day 1 fed 200 mg b.i.d.): 4.0 (2.0–6.0) hour
- AUCτ (dn) ([3]; MAD day 1 fed 400 mg q.d.): 11.1 (67) ng.hour/mL/mg
- Cmax (dn) ([3]; MAD day 1 fed 400 mg q.d.): 1.5 (33) ng/mL/mg
- AUCτ ([3]; MAD day 1 fed 400 mg q.d.): 4,424.0 (67) ng.hour/mL
- Cmax ([3]; MAD day 1 fed 400 mg q.d.): 585.9 (33) ng/mL
- Tmax ([3]; MAD day 1 fed 400 mg q.d.): 3.0 (2.0–6.0) hour
- AUCτ (dn) ([3]; MAD day 1 fed 1,200 mg q.d.): 14.2 (20) ng.hour/mL/mg
- Cmax (dn) ([3]; MAD day 1 fed 1,200 mg q.d.): 1.7 (10) ng/mL/mg
- AUCτ ([3]; MAD day 1 fed 1,200 mg q.d.): 17,090.0 (20) ng.hour/mL
- Cmax ([3]; MAD day 1 fed 1,200 mg q.d.): 2,023.0 (10) ng/mL
- Tmax ([3]; MAD day 1 fed 1,200 mg q.d.): 2.0 (2.0–4.0) hour
- AUCτ [3, 12]: 6,038.0 (29) ng.hour/mL
- Cmax [3, 12]: 695.5 (19) ng/mL
- Tmax [3, 12]: 4.0 (2.0–4.0) hour
- median Tmax ([3]; MAD day 10, standard meal, all doses (30–1,200 mg)): 4 h
- t1/2 ([3]; MAD day 10 fed 30 mg q.d.): 8.8 (5.8) hour
- AUCτ (dn) ([3]; MAD day 10 fed 30 mg q.d.): 25.1 (32) ng.hour/mL/mg
- Cmax (dn) ([3]; MAD day 10 fed 30 mg q.d.): 2.8 (27) ng/mL/mg
- AUCτ ([3]; MAD day 10 fed 30 mg q.d.): 752.9 (32) ng.hour/mL
- Cmax ([3]; MAD day 10 fed 30 mg q.d.): 85.3 (27) ng/mL
- Tmax ([3]; MAD day 10 fed 30 mg q.d.): 4.0 (4.0–6.0) hour
- t1/2 ([3]; MAD day 10 fed 100 mg q.d.): 12.7 (12.7) hour
- AUCτ (dn) ([3]; MAD day 10 fed 100 mg q.d.): 19.5 (33) ng.hour/mL/mg
- Cmax (dn) ([3]; MAD day 10 fed 100 mg q.d.): 2.6 (30) ng/mL/mg
- AUCτ ([3]; MAD day 10 fed 100 mg q.d.): 1,952.0 (33) ng.hour/mL
- Cmax ([3]; MAD day 10 fed 100 mg q.d.): 263.2 (30) ng/mL
- Tmax ([3]; MAD day 10 fed 100 mg q.d.): 4.0 (2.0–4.0) hour
- AUCτ ([3]; MAD day 10 fed 200 mg b.i.d., tau = 12 hours): 2,010.0 (49) ng.hour/mL
- t1/2 ([3]; MAD day 10 fed 200 mg b.i.d.): 26.9 (8.1) hour
- Cmax (dn) ([3]; MAD day 10 fed 200 mg b.i.d.): 1.7 (46) ng/mL/mg
- Cmax ([3]; MAD day 10 fed 200 mg b.i.d.): 339.5 (46) ng/mL
- Tmax ([3]; MAD day 10 fed 200 mg b.i.d.): 4.0 (2.0–4.0) hour
- t1/2 ([3]; MAD day 10 fed 400 mg q.d.): 7.5 (2.6) hour
- AUCτ (dn) ([3]; MAD day 10 fed 400 mg q.d.): 13.6 (57) ng.hour/mL/mg
- Cmax (dn) ([3]; MAD day 10 fed 400 mg q.d.): 1.7 (37) ng/mL/mg
- AUCτ ([3]; MAD day 10 fed 400 mg q.d.): 5,420.0 (57) ng.hour/mL
- Cmax ([3]; MAD day 10 fed 400 mg q.d.): 667.3 (37) ng/mL
- Tmax ([3]; MAD day 10 fed 400 mg q.d.): 4.0 (2.0–6.0) hour
- t1/2 ([3]; MAD day 10 fed 1,200 mg q.d.): 34.3 (21.9) hour
- AUCτ (dn) ([3]; MAD day 10 fed 1,200 mg q.d.): 12.4 (31) ng.hour/mL/mg
- Cmax (dn) ([3]; MAD day 10 fed 1,200 mg q.d.): 1.5 (21) ng/mL/mg
- AUCτ ([3]; MAD day 10 fed 1,200 mg q.d.): 14,890.0 (31) ng.hour/mL
- Cmax ([3]; MAD day 10 fed 1,200 mg q.d.): 1,855.0 (21) ng/mL
- Tmax ([3]; MAD day 10 fed 1,200 mg q.d.): 4.0 (2.0–4.0) hour
- t1/2 [3, 13]: 7.4 (4.8) hour
- AUCτ [3, 13]: 7,194.0 (20) ng.hour/mL
- Cmax [3, 13]: 887.0 (11) ng/mL
- Tmax [3, 13]: 4.0 (2.0–6.0) hour
- plasma accumulation ([3]; after multiple dosing, q.d. and b.i.d.): < 1.5 fold
- steady‐state reached by ([3]; both q.d. and b.i.d. dosing): ≤ 2 days
- t1/2 ([4]; SAD 3 mg single dose fasted): 3.6 (1.3) hour
- AUCinf (dn) ([4]; SAD 3 mg single dose fasted): 15.9 (59) ng.hour/mL/mg
- Cmax (dn) ([4]; SAD 3 mg single dose fasted): 2.6 (38) ng/mL/mg
- AUCinf ([4]; SAD 3 mg single dose fasted): 47.6 (59) ng.hour/mL
- Cmax ([4]; SAD 3 mg single dose fasted): 7.8 (38) ng/mL
- Tmax ([4]; SAD 3 mg single dose fasted): 2.0 (1.0–2.0) hour
- t1/2 ([4]; SAD 10 mg single dose fasted): 6.0 (1.9) hour
- AUCinf (dn) ([4]; SAD 10 mg single dose fasted): 36.9 (67) ng.hour/mL/mg
- Cmax (dn) ([4]; SAD 10 mg single dose fasted): 4.7 (35) ng/mL/mg
- AUCinf ([4]; SAD 10 mg single dose fasted): 369.3 (67) ng.hour/mL
- Cmax ([4]; SAD 10 mg single dose fasted): 47.1 (35) ng/mL
- Tmax ([4]; SAD 10 mg single dose fasted): 2.0 (1.0–4.0) hour
- t1/2 ([4]; SAD 30 mg single dose fasted): 19.7 (9.5) hour
- AUCinf (dn) ([4]; SAD 30 mg single dose fasted): 28.3 (41) ng.hour/mL/mg
- Cmax (dn) ([4]; SAD 30 mg single dose fasted): 2.6 (34) ng/mL/mg
- AUCinf ([4]; SAD 30 mg single dose fasted): 848.4 (40) ng.hour/mL
- Cmax ([4]; SAD 30 mg single dose fasted): 77.9 (34) ng/mL
- Tmax ([4]; SAD 30 mg single dose fasted): 2.0 (1.0–4.0) hour
- t1/2 ([4]; SAD 100 mg single dose fasted): 38.8 (36.0) hour
- AUCinf (dn) ([4]; SAD 100 mg single dose fasted): 15.8 (42) ng.hour/mL/mg
- Cmax (dn) ([4]; SAD 100 mg single dose fasted): 1.7 (55) ng/mL/mg
- AUCinf ([4]; SAD 100 mg single dose fasted): 1,582.0 (42) ng.hour/mL
- Cmax ([4]; SAD 100 mg single dose fasted): 166.8 (55) ng/mL
- Tmax ([4]; SAD 100 mg single dose fasted): 2.0 (2.0–6.0) hour
- t1/2 ([4]; SAD 400 mg single dose fasted): 16.3 (9.3) hour
- AUCinf (dn) ([4]; SAD 400 mg single dose fasted): 7.6 (65) ng.hour/mL/mg
- Cmax (dn) ([4]; SAD 400 mg single dose fasted): 1.0 (62) ng/mL/mg
- AUCinf ([4]; SAD 400 mg single dose fasted): 3,056.0 (65) ng.hour/mL
- Cmax ([4]; SAD 400 mg single dose fasted): 404.8 (62) ng/mL
- Tmax ([4]; SAD 400 mg single dose fasted): 2.0 (0.5–4.0) hour
- t1/2 [4, 14]: 22.2 (24.6) hour
- AUCinf (dn) [4, 14]: 7.4 (25) ng.hour/mL/mg
- Cmax (dn) [4, 14]: 0.8 (25) ng/mL/mg
- AUCinf [4, 14]: 11,790.0 (25) ng.hour/mL
- Cmax [4, 14]: 1,218.0 (25) ng/mL
- Tmax [4, 14]: 2.0 (0.5–4.0) hour
- dose proportionality of AUCinf and Cmax ([4]; SAD doses of 3–10 mg): greater than dose‐proportional
- dose proportionality of AUCinf and Cmax ([4]; SAD doses of 10–400 mg): less than dose‐proportional
- dose proportionality of AUCinf and Cmax ([4]; SAD doses of 400–1,600 mg): dose‐proportional
- median Tmax ([4]; fasted state, SAD, overall): 2 h
- dose recovered unchanged in urine [6]: < 1.5%
Compound: Cn1cc(-c2cn3nccc3c(-c3cnn([C@]4(CC#N)C[C@@H](C#N)C4)c3)n2)cn1 [PF‐06826647]
- inhibition of transporter protein MRP2 [1]: minimal inhibition
- inhibition of sodium/Na+ taurocholate co‐transporting polypeptide [5]: minimal inhibition
- pKa [7]: < 1.7
- inhibition of transporter protein OATP1B3 [8]: minimal inhibition
- increase in median platelet count from baseline ([9]; SAD 1,600 mg (placebo: 6% decrease)): 28%
- changes in lipid parameters (LDL, HDL, total cholesterol) ([9]; SAD and MAD treatment groups): small, and similar to those observed in the placebo group
- intensity of TEAEs ([9]; all TEAEs): mild in intensity
- lymphocyte counts ([9]; assessment period): No clinically meaningful changes
- neutrophil counts ([9]; assessment period): No clinically meaningful changes
- events of acne or aphthous ulcers ([9]; either treatment period): No events of acne or aphthous ulcers were reported
- serum cystatin C, serum creatinine‐based and cystatin C‐based eGFR ([9]; human, in vivo): No clinically meaningful changes
- vital signs, ECG parameters, physical examination ([9]; human, in vivo): No clinically significant findings
- platelet counts ([9]; participants receiving PF‐06826647): remained within the normal range
- tolerability ([9]; single ≤ 1,600 mg, multiple ≤ 1,200 mg q.d., 200 mg b.i.d., 10‐day dosing): well‐tolerated
- serum creatinine increase from baseline ([9]; some participants, isolated timepoints): up to 0.3 mg/dL
- participants with gastrointestinal AEs ([9]; whole study, three participants): 4%
- inhibition of transporter protein OATP1B1 [10]: minimal inhibition
- inhibition of transporter protein OCT2 [11]: minimal inhibition
